Experimental data taken from publication PMC10262780 (Nature structural & molecular biology, 2022).
Square brackets hold non-standard residues; d marks the D form. Ends that are not written are not given here. * marks the point of attachment. FITC = O=C1OC2(c3ccc(O)cc3Oc3cc(O)ccc32)c2ccc(NC(=S)*)cc21; pS = N[C@@H](COP(=O)(O)O)C(=O)O

Experiments:
[1] = molecular target: human Retinoblastoma protein AB domain with a stabilizing loop deletion (372-787Δ582-642) (human) (UniProt P06400); assay: fluorescence polarisation
[2] = molecular target: T1, Rb (human Retinoblastoma protein AB domain) (Homo sapiens, UniProt P06400, DEL582-642); assay: Isothermal titration calorimetry; format: binding; details: ITC
T1 sequence (P06400 with tags, fused parts or gaps DEL582-642): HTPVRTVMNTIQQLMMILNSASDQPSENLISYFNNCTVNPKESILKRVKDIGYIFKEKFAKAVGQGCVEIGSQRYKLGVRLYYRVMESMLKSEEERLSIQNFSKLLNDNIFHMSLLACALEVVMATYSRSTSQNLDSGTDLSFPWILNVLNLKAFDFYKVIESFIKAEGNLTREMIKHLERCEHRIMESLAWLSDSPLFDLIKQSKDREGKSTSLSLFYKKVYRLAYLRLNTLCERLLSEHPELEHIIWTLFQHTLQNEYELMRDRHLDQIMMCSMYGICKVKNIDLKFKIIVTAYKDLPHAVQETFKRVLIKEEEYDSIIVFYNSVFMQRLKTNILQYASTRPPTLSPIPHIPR
Procedure, shortened: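 Human Rb AB domain (residues 372–787, loop 582–642 deleted), expressed in E. coli, in the cell at 5–30 µM. Peptide/protein titrant in the syringe at 50–300 µM. Cell and syringe samples co-dialysed 48 h at 4 °C in 20 mM sodium phosphate pH 7.0, 200 mM NaCl, 5 mM 2-mercaptoethanol, then degassed. Run at 20.0 °C unless stated, also 10–30 °C. 28 × 10-µl or 13 × 3-µl injections; enthalpy per mole of injectant fitted to a single-site model.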

[3] = molecular target: T2, human Retinoblastoma protein AB domain with a stabilizing loop deletion (372-787Δ582-642) (human, UniProt P06400 372-787, Δ582–642); assay: fluorescence polarisation + ITC
T2 sequence (looked up): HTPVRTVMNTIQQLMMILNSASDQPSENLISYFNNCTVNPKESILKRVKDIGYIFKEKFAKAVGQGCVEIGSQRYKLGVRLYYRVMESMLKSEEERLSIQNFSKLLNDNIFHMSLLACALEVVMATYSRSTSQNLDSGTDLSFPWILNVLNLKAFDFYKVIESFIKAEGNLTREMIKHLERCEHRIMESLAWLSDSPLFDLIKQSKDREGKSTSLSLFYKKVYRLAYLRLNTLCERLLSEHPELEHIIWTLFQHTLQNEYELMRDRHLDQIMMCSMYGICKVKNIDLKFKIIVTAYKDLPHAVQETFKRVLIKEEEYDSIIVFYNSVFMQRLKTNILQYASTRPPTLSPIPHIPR

[4] = molecular target: T2, human Retinoblastoma protein AB domain …; assay: fluorescence polarisation
[5] = molecular target: T2, human Retinoblastoma protein AB domain …; assay: fluorescence polarisation; remark: listed apart in the source
[6] = molecular target: T3, Rb (human Retinoblastoma protein AB domain, 372–787Δ582–642) (Homo sapiens, UniProt P06400, DEL582-642); assay: Fluorescence polarization direct titration of FITC-labelled constructs with Rb; format: binding
T3 sequence (P06400 with tags, fused parts or gaps DEL582-642): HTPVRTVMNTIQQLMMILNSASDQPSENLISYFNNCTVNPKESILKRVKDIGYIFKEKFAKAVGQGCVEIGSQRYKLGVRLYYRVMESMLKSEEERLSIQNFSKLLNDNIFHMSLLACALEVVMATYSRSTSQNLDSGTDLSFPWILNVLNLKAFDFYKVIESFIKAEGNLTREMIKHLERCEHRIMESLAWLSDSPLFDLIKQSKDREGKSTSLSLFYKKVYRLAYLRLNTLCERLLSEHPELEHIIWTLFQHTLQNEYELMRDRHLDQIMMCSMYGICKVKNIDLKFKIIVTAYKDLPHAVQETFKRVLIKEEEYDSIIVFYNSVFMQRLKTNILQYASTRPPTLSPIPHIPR

[7] = molecular target: T1, Rb (human Retinoblastoma protein AB domain); assay: E2F competition; format: binding; details: MBP fusion protein, competition experiment
[8] = molecular target: DNA; details: Oct-1 binding to DNA; cited from earlier work
[9] = molecular target: T2, human Retinoblastoma protein AB domain …; assay: ITC
[10] = from direct titration KD values

## Hum-2–2x: tandem repeat of the Hum-2 (HAdV40) linker between the HAdV5 E1AE2F and E1A_(LxCxE) motifs, MBP fusion
[1]
  KD/KD,E1AWT: 1.1

## 116-VPEVIDLTCHEAGFPP-131 [E1ALxCxE]
[2]; 20 mM Sodium Phosphate pH 7.0, 200 mM NaCl, 5mM 2-mercapto ethanol, 20 °C
  thermodynamic origin of binding to Rb: enthalpically driven

## VPEVIDLTCHEAGFPP[pS]DDEDEEG [E1A_(LxCxE-ACP) peptide (HAdV5 E1A 116-139, phosphorylated at Ser132)]
[3]
  fold increase in binding affinity over E1A_(LxCxE): 5 fold

B1: FITC-labelled E1AΔE (domain or fragment)
chain: SHFEPPTAAAADLDVTAPEDPNEEAVSQIFPDSVMLAVQEGIDLLTFPPAPGSPEPPHLSRQPEQPEQRALGPVSMPNLVPEVIDLTCHEAGFPPSDDEDEEGEEFVLDY
modifications: FITC (fluorescein 5-isothiocyanate) on the N-terminus
[4]
  binding result: binds

B2: MBP-E1AWT (uncleaved MBP fusion of HAdV5 E1A 36-146) (domain or fragment)
chain: SHFEPPTLHELYDLDVTAPEDPNEEAVSQIFPDSVMLAVQEGIDLLTFPPAPGSPEPPHLSRQPEQPEQRALGPVSMPNLVPEVIDLTCHEAGFPPSDDEDEEGEEFVLDY
[5]
  Kd: 0.075 ± 0.017 nM

B3: E1AWT: adenovirus serotype 5 (HAdV5) Early 1A protein fragment (36–146), minimal Rb binding region (protein)
chain: SHFEPPTLHELYDLDVTAPEDPNEEAVSQIFPDSVMLAVQEGIDLLTFPPAPGSPEPPHLSRQPEQPEQRALGPVSMPNLVPEVIDLTCHEAGFPPSDDEDEEGEEFVLDY
modifications: left off: MBP, end not stated, cleaved
[6]; Ceff=(KD,E2F*KD,LxCxE)/KD
  Ceff obtained from the affinities of the construct and the isolated motifs: 0.52 ± 0.09 mM
[6]; binding to Rb
  total ΔGBINDING: -14.24 kcal/mol
[6]; [10]
  affinity enhancement compared to E2F2: 40 fold
  affinity enhancement compared to the individual E1A SLiMs: 4000 fold

B4: MBP-E1AWT: uncleaved MBP fusion protein of E1AWT (protein)
chain: SHFEPPTLHELYDLDVTAPEDPNEEAVSQIFPDSVMLAVQEGIDLLTFPPAPGSPEPPHLSRQPEQPEQRALGPVSMPNLVPEVIDLTCHEAGFPPSDDEDEEGEEFVLDY
modifications: left off: MBP, end not stated, kept
[7]
  binding affinity compared with cleaved E1AWT: same binding affinity as cleaved E1AWT

B5: Oct-1: POU domain activator Oct-1 binding to DNA (protein, UniProt P14859 1-743, looked up)
POU domain, class 2, …: MNNPSETSKPSMESGDGNTGTQTNGLDFQKQPVPVGGAISTAQAQAFLGHLHQVQLAGTSLQAAAQSLNVQSKSNEESGDSQQPSQPSQQPSVQAAIPQTQLMLAGGQITGLTLTPAQQQLLLQQAQAQAQLLAAAVQQHSASQQHSAAGATISASAATPMTQIPLSQPIQIAQDLQQLQQLQQQNLNLQQFVLVHPTTNLQPAQFIISQTPQGQQGLLQAQNLLTQLPQQSQANLLQSQPSITLTSQPATPTRTIAATPIQTLPQSQSTPKRIDTPSLEEPSDLEELEQFAKTFKQRRIKLGFTQGDVGLAMGKLYGNDFSQTTISRFEALNLSFKNMCKLKPLLEKWLNDAENLSSDSSLSSPSALNSPGIEGLSRRRKKRTSIETNIRVALEKSFLENQKPTSEEITMIADQLNMEKEVIRVWFCNRRQKEKRINPPSSGGTSSSPIKAIFPSPTSLVATTPSLVTSSAATTLTVSPVLPLTSAAVTNLSVTGTSDTTSNNTATVISTAPPASSAVTSPSLSPSPSASASTSEASSASETSTTQTTSTPLSSPLGTSQVMVTASGLQTAAAAALQGAAQLPANASLAAMAAAAGLNPSLMAPSQFAAGGALLSLNPGTLSGALSPALMSNSTLATIQALASGGSLPITSLDATGNLVFANAGGAPNIVTAPLFLNPQNLSLLTSNPVSLVSAAAASAGNSAPVASLHATSTSAESIQNSLFTVASASGAASTTTTASKAQ
[8]
  Kd: 0.071 nM
  affinity enhancement by tethering: 2100 fold

B6: FITC-labelled E1AΔL (domain or fragment)
chain: SHFEPPTLHELYDLDVTAPEDPNEEAVSQIFPDSVMLAVQEGIDLLTFPPAPGSPEPPHLSRQPEQPEQRALGPVSMPNLVPEVIDAAAAAGFPPSDDEDEEGEEFVLDY
modifications: FITC (fluorescein 5-isothiocyanate) on the N-terminus
[4]
  binding result: binds

B7: E1AΔL: E1AWT variant with LxCxE motif mutated to poly-alanine (122-LTCHE-126Δ122-AAAA-125) (protein)
chain: SHFEPPTLHELYDLDVTAPEDPNEEAVSQIFPDSVMLAVQEGIDLLTFPPAPGSPEPPHLSRQPEQPEQRALGPVSMPNLVPEVIDAAAAAGFPPSDDEDEEGEEFVLDY
modifications: left off: MBP, end not stated, cleaved
[2]; Rb in cell, peptide/protein as titrant
  heat behaviour of binding to Rb (exothermic/endothermic): endothermic

## SPSLDQDDYLWGLEAGEGISDLFD [Human E2F2 peptide (404-427)]
[9]
  binding result: binds

## {FITC}-VPEVIDLTCHEAGFPP [FITC-labelled E1A_(LxCxE) peptide (HAdV5 E1A 116-131)]
[4]
  binding result: binds
